Laboratory results taken from ChEMBL document CHEMBL4049426, “Identification of the Clinical Candidate (R)-(1-(4-Fluorophenyl)-6-((1-methyl-1H-pyrazol-4-yl)sulfonyl)-4,4a,5,6,7,8-hexahydro-1H-pyrazolo[3,4-g]isoquinolin-4a-yl)(4-(trifluoromethyl)pyridin-2-yl)methanone (CORT125134): A Selective Glucocorticoid Receptor (GR) Antagonist” (J Med Chem, 2017).
Active and inactive are the calls of the source. No cut-off for these calls is given here.

Tests used:
Macaca mulatta = species on record: Macaca mulatta; assay: (§1) Antagonist activity at monkey glucocorticoid receptor in primary hepatocytes assessed as dexamethasone-induced tyrosine amino transferase activity preincubated for 30 mins followed by dexamethasone addition measured after 20 hrs; type: cell-based
[1] = as §1; type: cell-based, Macaca mulatta
Cytochrome P450 3A5 = Cytochrome P450 3A5 (Homo sapiens, UniProt P20815); assay: Inhibition of CYP3A5 (unknown origin); type: ADME
Rattus norvegicus [2] = assay: (§2) In vivo antagonist activity at glucocorticoid receptor in Sprague-Dawley rat assessed as reduction in cortisone-induced plasma glucose levels at 30 mg/kg, po bid via gavage for 6 days pretreated for 12 hrs followed by cortisone 21-acetate treatment measured 24 hrs after last cortisone 21-acetate treatment; type: functional, organism-based
Procedure, shortened: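 Male Sprague Dawley rats (200-250g), 3-day vehicle baseline, groups of eight. Compound as suspension in DMSO:Tween 80:0.5% HPMC 10:0.1:89.9, oral gavage twice daily for 6 days; cortisone 21-acetate 30mg/kg s.c. daily in 1% methylcellulose. Tail-vein blood 24 h after last cortisone (12 h after last compound); glucose by clinical reagent, insulin by ultrasensitive rat ELISA.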

[3] = Protein binding in human plasma; type: ADME, cell-free; conditions: read-out: PPB (converted)
[4] = Protein binding in monkey plasma; type: ADME, cell-free, Macaca mulatta; conditions: rhesus monkey, read-out: PPB (converted)
Rattus norvegicus [5] = assay: as §2, with “rat cortisone model of exogenous Cushing's syndrome” for “rat”, “inhibition of” for “reduction in cortisone-induced”, “insulin” for “glucose”, “7.5” for “30”; type: functional, organism-based
Procedure, shortened: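 Male Sprague Dawley rats (200-250 g) got vehicle daily for a 3-day baseline, then groups of eight were dosed. Test agent was suspended in DMSO:Tween 80:0.5% HPMC (10:0.1:89.9) and given by oral gavage twice daily for 6 days. Cortisone 21-acetate was given at 30 mg/kg s.c. once daily in 1% methylcellulose. Tail-vein blood was taken 24 h after the last cortisone dose (12 h after the last test dose). Glucose was read with a clinical reagent and insulin by rat ELISA.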

Glucocorticoid receptor = molecular target: T1, Glucocorticoid receptor (Homo sapiens, UniProt P04150); assay: Antagonist activity at glucocorticoid receptor in human HepG2 cells assessed as inhibition of dexamethasone-induced tyrosine amino transferase activity preincubated for 30 mins followed by dexamethasone addition measured after 20 hrs; type: cell-based
T1 sequence (P04150 whole entry): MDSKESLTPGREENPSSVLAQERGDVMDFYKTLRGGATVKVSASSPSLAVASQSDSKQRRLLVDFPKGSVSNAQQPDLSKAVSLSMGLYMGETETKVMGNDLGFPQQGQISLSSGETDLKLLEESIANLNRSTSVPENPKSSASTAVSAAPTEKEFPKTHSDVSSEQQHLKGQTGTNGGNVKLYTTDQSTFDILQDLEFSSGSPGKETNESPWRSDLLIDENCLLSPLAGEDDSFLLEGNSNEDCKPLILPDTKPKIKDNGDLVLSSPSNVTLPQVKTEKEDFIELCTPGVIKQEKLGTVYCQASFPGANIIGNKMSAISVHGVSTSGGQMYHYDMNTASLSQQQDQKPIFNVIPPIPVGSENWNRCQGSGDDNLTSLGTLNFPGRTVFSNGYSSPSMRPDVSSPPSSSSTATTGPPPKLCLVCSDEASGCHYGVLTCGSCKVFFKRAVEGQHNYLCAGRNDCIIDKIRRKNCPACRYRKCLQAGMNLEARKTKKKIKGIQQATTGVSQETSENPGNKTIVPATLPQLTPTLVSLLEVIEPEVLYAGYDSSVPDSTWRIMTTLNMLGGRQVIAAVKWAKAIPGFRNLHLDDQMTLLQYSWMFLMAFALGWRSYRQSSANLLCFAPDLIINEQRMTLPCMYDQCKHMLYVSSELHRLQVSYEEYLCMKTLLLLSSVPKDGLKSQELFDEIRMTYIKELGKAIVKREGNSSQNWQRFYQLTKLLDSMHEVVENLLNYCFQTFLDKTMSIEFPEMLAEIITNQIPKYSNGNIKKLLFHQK

[6] = Oral bioavailability in monkey plasma at 20 mg/kg measured up to 24 hrs by LC/MS analysis; type: ADME, organism-based, Macaca mulatta; conditions: rhesus monkey
Procedure, shortened: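 Monkey i.v./p.o. study: oral 20mg/kg in 10% DMSO, 0.1% Tween 80, 0.5% hydroxypropylmethylcellulose in water; i.v. dose 1mg/kg.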

Cytochrome P450 2C8 = molecular target: T2, Cytochrome P450 2C8 (Homo sapiens, UniProt P10632); assay: Inhibition of CYP2C8 (unknown origin)
T2 sequence (P10632 whole entry): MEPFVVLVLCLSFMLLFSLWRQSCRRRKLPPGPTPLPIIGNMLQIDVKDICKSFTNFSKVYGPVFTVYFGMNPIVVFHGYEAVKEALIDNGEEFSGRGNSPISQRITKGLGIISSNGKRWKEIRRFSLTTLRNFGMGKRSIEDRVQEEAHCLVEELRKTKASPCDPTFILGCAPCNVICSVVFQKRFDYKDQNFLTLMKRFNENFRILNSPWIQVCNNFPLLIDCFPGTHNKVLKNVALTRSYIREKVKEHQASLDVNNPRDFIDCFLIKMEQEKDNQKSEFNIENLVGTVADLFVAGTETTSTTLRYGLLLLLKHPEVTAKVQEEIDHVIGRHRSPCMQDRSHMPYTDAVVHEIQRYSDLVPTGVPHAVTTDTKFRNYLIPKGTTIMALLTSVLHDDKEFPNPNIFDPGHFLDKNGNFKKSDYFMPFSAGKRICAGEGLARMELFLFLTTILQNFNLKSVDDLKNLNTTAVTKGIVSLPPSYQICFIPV

[7] = Cmax in Sprague-Dawley CD-1 rat plasma at 5 mg/kg, po administered through gavage measured up to 24 hrs by LC/MS analysis; type: ADME, organism-based; design: dose 5 mg/kg, route oral
Procedure, shortened: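 Jugular-catheterized male Sprague Dawley CD-1 rats (220-250g). Oral arm: five rats, 5mg/kg gavage, 1mg/mL in DMSO:0.5% methylcellulose 10:90, 5mL/kg, sampled pre-dose and 0.25-24 h. i.v. arm: three rats, 1mg/kg, 0.5mg/mL in DMSO:PEG400:propylene glycol 10:45:45, sampled pre-dose and 0.08-24 h. Plasma by LC/MS.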

[8] = molecular target: T3, Glucocorticoid receptor (Homo sapiens) (UniProt P04150); assay: Displacement of fluormone GS Red from human glucocorticoid receptor at 1 uM after 4 hrs by fluorescence polarization assay relative to control
T3 sequence (whole entry): T1 sequence (P04150 whole entry)

Cytochrome P450 2C19 = Cytochrome P450 2C19 (Homo sapiens, UniProt P33261); assay: Inhibition of CYP2C19 (unknown origin); type: ADME
Chain of Cytochrome P450 2C19 (P33261 whole entry): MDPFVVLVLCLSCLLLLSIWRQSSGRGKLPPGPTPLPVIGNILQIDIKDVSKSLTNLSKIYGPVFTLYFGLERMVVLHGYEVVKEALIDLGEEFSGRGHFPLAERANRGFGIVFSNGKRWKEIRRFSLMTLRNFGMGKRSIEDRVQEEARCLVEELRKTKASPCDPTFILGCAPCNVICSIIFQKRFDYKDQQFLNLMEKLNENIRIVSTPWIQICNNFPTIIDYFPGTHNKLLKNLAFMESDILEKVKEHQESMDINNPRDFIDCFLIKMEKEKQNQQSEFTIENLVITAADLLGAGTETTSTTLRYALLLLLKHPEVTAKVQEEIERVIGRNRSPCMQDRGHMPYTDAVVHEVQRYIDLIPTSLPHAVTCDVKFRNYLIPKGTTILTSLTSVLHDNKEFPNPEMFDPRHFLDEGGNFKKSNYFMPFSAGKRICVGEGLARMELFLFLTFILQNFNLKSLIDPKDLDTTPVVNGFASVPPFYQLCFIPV

Chain of Cytochrome P450 3A5 (P20815 whole entry): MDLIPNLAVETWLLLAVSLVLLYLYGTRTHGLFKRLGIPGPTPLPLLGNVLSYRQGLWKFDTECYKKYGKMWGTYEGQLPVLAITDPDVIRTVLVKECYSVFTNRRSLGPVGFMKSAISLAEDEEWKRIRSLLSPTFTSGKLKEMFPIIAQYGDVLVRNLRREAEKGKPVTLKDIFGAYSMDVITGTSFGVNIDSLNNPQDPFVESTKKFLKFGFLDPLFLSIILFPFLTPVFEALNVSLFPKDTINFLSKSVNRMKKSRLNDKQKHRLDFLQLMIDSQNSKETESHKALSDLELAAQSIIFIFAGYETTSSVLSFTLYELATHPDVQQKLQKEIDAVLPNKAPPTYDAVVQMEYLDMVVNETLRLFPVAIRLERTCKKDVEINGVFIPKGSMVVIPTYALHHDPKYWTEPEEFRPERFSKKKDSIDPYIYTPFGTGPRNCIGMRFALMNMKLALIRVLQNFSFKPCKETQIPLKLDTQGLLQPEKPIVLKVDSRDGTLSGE

Cn1cc(S(=O)(=O)N2CCC3=Cc4c(cnn4-c4ccc(F)cc4)C[C@]3(C(=O)c3cc(C(F)(F)F)ccn3)C2)cn1 [RELACORILANT]
Imax (Macaca mulatta): 99%
Ki [1]: 210 nM
IC50 (Cytochrome P450 3A5): 4900 nM
inhibition (Rattus norvegicus [2]): Active
fraction unbound [3]: 0.005
fraction unbound [4]: 0.011
inhibition (Rattus norvegicus [5]): Active
Ki (Glucocorticoid receptor): 7.2 nM
bioavailability [6]: 88%
IC50 (Cytochrome P450 2C8): 210 nM
Cmax [7]: 297 ng/mL
inhibition [8]: 100%
IC50 (Cytochrome P450 2C19): 8000 nM
